Measured values as given in ChEMBL document CHEMBL4118106 (J Med Chem, 2018).
Calls of active or inactive are those of the source. No cut-off for these calls is given here. Where a SMILES comes first, the peptide text is derived from it. Bridges are numbered along the chain shown (N, C = ends). [ ]: non-standard residue; d: D form. S5 = C=CCCC[C@](C)(N)C(=O)O

Legend:
[1] = Inhibition of EGFP-fused MERS-CoV spike protein mediated cell-cell fusion between viral protein expressing human 293T cells and human HuH7 target cells after 4 hrs by inverted fluorescence microscopic analysis; design: species or system Middle East respiratory syndrome-related coronavirus
Summary of the method: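 Huh-7 target cells expressing DPP4 were seeded at 5 × 10^4/well and kept at 37 °C for 5 h. Inhibitors were added, then 293T effector cells co-expressing S protein and EGFP (1 × 10^4/well); 293T/EGFP-only cells served as negative control. After 4 h coculture at 37 °C, fused and unfused cells were counted by fluorescence microscopy.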

[2] = (§1) Inhibition of MERS-CoV spike protein mediated cell-cell fusion between viral protein expressing human 293T cells and human HuH7 target cells assessed as decrease in pseudovirus infection preincubated with virus for 1 hr followed by HuH7 cells addition measured after 48 hrs by luciferase reporter gene assay; design: species or system Middle East respiratory syndrome-related coronavirus; details: Middle East respiratory syndrome-related coronavirus
Summary of the method: (§2)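 Graded peptide concentrations were preincubated with luciferase-reporter pseudovirus bearing MERS-CoV S for 1 h at room temperature. The mixture was added to Huh-7 or Calu-3 cells, with medium refreshed at 12 h. After a further 48 h at 37 °C, luciferase was read. Values are from three independent experiments, mean ± SD.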

[3] = Cytotoxicity against human HuH7 cells after 48 hrs by CCK-8 assay; type: cell-based, Huh-7
Summary of the method: (§3)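 Cells (1 × 10^5 per well) were preincubated at 37 °C for 12 h, then given graded peptide concentrations. After 48 h at 37 °C, CCK-8 was added and absorbance at 450 nm was read 2 h later.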

[4] = as §1, with “human Calu3” for “human HuH7”; design: species or system Middle East respiratory syndrome-related coronavirus; details: Middle East respiratory syndrome-related coronavirus; summary of the method: as §2
[5] = system: Calu-3; assay: Cytotoxicity against human Calu3 cells at 100 uM after 48 hrs by CCK-8 assay; type: cell-based; details: calu-3, 48 h; summary of the method: as §3
[6] = Binding affinity to NHR peptide HR1P in pH 7.2 phosphate buffer assessed as formation of alpha-helical complex at 50 uM after 30 mins by CD spectroscopic method
Summary of the method: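 Peptides were at 50 µM final in 50 mM PBS, pH 7.2. Equimolar HR1P/peptide mixtures were incubated at 25 °C for 30 min before CD scanning. α-Helicity was taken from [θ]222, where -33,000 deg cm2/dmol = 100% helix.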

[7] = Binding affinity to NHR peptide HR1P in pH 7.2 phosphate buffer assessed as thermal unfolding transition at 50 uM after 30 mins by CD spectroscopic method
Summary of the method: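 Equimolar HR1P/peptide mixtures, 50 µM final in 50 mM PBS pH 7.2, were preincubated at 25 °C for 30 min. Thermal denaturation was followed by CD at 222 nm over a 10–90 °C gradient at 2 °C/min.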

[8] = Binding affinity to NHR peptide HR1P in pH 7.2 phosphate buffer at 200 uM after 30 mins by N-PAGE analysis
Summary of the method: (§4)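 Stapled peptide and HR1P, each 200 µM (in 50 mM PBS or ddH2O), were incubated together at 25 °C for 30 min. Samples in Tris-glycine native sample buffer were run on an 18% Tris-glycine gel (pH 8.3 buffer) at 120 V for 3 h at room temperature and stained with Coomassie blue R250.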

[9] = Binding affinity to NHR peptide HR1P in pH 7.2 phosphate buffer at 250 uM after 30 mins by sedimentation velocity analysis
Summary of the method: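 HR1P/peptide mixtures at 250 µM in 50 mM PBS were incubated at 25 °C for 30 min. After an initial scan at 3000 rpm for 10 min, sedimentation velocity was run at 60,000 rpm, 280 nm, 20 °C, for 7 h. Weight-averaged molecular weights were obtained by fitting.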

[10] = Binding affinity to NHR peptide HR1P in pH 7.2 phosphate buffer assessed as formation of alpha-helical complex at 200 uM after 30 mins by N-PAGE analysis; summary of the method: as §4

SMILES	EC50 [1] [nM]	EC50 [2] [nM]	CC50 at 48 h [3] [nM]	EC50 [4] [nM]	Activity [5]	Activity [6]	Tm [7] [°C]	Activity [8]	Activity [9]	Activity [10]
CSCC[C@H](NC(=O)[C@H](CCC(=O)O)NC(=O)[C@H](Cc1ccc(O)cc1)NC(=O)[C@@H](NC(=O)[C@H](CC(C)C)NC(=O)[C@H](CC(=O)O)NC(=O)[C@H](CC(C)C)NC(C)=O)[C@@H](C)O)C(=O)N[C@@H](CC(C)C)C(=O)N[C@@H](CO)C(=O)N[C@@H](CC(C)C)C(=O)N[C@@H](CCC(N)=O)C(=O)N[C@@]1(C)CCC/C=C\CCC[C@@](C)(C(=O)N[C@@H](CC(C)C)C(=O)N[C@@H](CC(N)=O)C(=O)N[C@@H](CCC(=O)O)C(=O)N[C@@H](CO)C(=O)N[C@@H](Cc2ccc(O)cc2)C(N)=O)NC(=O)[C@H](CCCCN)NC(=O)[C@H](C(C)C)NC(=O)[C@H](C(C)C)NC1=O (Ac-LDLTYEMLSLQ[S5]VVK[S5]LNESY-NH2; staple (Z) 12-16)	260	3030	> 100000	2210	Non-Toxic	35.5%	71.1	Active	Active	–
CSCC[C@H](NC(=O)[C@H](CCC(=O)O)NC(=O)[C@H](Cc1ccc(O)cc1)NC(=O)[C@@H](NC(=O)[C@H](CC(C)C)NC(=O)[C@H](CC(=O)O)NC(=O)[C@H](CC(C)C)NC(C)=O)[C@@H](C)O)C(=O)N[C@@H](CC(C)C)C(=O)N[C@@H](CO)C(=O)N[C@@H](CC(C)C)C(=O)N[C@@]1(C)CCC/C=C/CCC[C@@](C)(C(=O)N[C@@H](C)C(=O)N[C@@H](CC(C)C)C(=O)N[C@@H](CC(N)=O)C(=O)N[C@@H](CCC(=O)O)C(=O)N[C@@H](CO)C(=O)N[C@@H](Cc2ccc(O)cc2)C(N)=O)NC(=O)[C@H](C(C)C)NC(=O)[C@H](C(C)C)NC(=O)[C@H](CCC(N)=O)NC1=O (Ac-LDLTYEMLSL[S5]QVV[S5]ALNESY-NH2; staple (E) 11-15)	> 50000	–	–	–	–	inactive	–	–	–	inactive
